Hits are enriched below; roughly 2.4% of the tested compounds scored in any of these assays.
PREPL inh: PREPL enzyme inhibitors, primary screen, biochemical, fluorescence polarization; 320,000 compounds, 0.68% hits; Prolyl endopeptidase-like (Homo sapiens), Q4J6C6; inhibition, % at 5.96 µM; recombinant PREPL, fluorescence polarization activity-based probe; AID 2751, 2010; in the data active = inhibition above about 43%;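 also: 0% = enzyme with DMSO and 100% = wells lacking enzyme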
HNF4A DNA FP: change in binding of human HNF4A to DNA, primary screen, biochemical, fluorescence polarization, FITC-DNA | AID 1224865, 2016 | Hepatocyte nuclear factor 4-alpha (Homo sapiens), P41235 | 1 h | activity change, % at 10 µM | 360,000 compounds, 0.3% hits; in the data active = activity change above about 30%, passing the limit was not always enough
TbMetRS inhib: T. brucei MetRS inhibitors, primary screen, biochemical, luminescence | inhibition, % at 11.9 µM | 360,000 compounds, 0.4% hits | methionyl-tRNA synthetase (Trypanosoma brucei brucei) | purified T. brucei MetRS, ATP depletion, Kinase-Glo luminescence;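 active = inhibition above a per-plate cutoff of the control wells' mean inhibition plus 3 SD, cut at about 5.5% in these data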;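 also: 0% = DMSO wells median and 100% = median of wells with control inhibitor compound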
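technique = Kinase-Glo luminescence, ATP depletion format | system = purified MetRS (methionyl-tRNA synthetase) enzyme from Trypanosoma brucei | timing = 15 min preincubation, 2 h reaction, all 25 °C | evaluation = percent inhibition versus plate control medians | dosing = single dose, 11.9 µM final nominal, 0.9% final DMSO | also added = substrates ATP, L-methionine and bulk Escherichia coli tRNA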
Rpn11 inh: Rpn11 (PSMD14) deubiquitinase inhibitors, primary screen, biochemical, fluorescence polarization, uHTS; 360,000 compounds, 0.59% hits; inhibition, % at 20 µM; human 26S proteasome, Ub4-pepOG fluorescence polarization; 20S core pre-blocked with epoxomicin;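 active = inhibition at 20 µM, scaled to each plate's controls, above about 33%, limit read from the data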
Target sequence (O00487 whole entry, looked up): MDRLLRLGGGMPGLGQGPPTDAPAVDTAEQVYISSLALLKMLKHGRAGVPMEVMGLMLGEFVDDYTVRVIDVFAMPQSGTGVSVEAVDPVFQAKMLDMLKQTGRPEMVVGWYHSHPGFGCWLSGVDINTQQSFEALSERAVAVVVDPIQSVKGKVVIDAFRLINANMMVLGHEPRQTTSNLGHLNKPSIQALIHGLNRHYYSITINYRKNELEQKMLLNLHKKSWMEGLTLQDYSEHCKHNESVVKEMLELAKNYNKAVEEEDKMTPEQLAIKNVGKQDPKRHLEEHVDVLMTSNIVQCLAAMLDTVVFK
Neddyl block: inhibitors of cullin neddylation, primary screen, biochemical, TR-FRET, uHTS, NAE and Ubc12. NEDD8-conjugating enzyme Ubc12 (Homo sapiens) + NEDD8-activating enzyme E1 regulatory …. inhibition, % at 25 µM. 360,000 compounds, 0.58% hits; in the data active = inhibition above about 36%
CSN deneddyl inh: inhibitors of CSN-mediated cullin deneddylation, primary screen, biochemical, fluorescence polarization, uHTS. AID 651999, 2013. Purified CSN, SCF-Nedd8-OG deneddylation. inhibition, % at 12.5 µM. 360,000 compounds, 0.38% hits. COP9 signalosome complex subunit 5 (Homo sapiens), Q92905;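 active = pattern-corrected inhibition above about 35%, with an unprinted fluorescence ratio check between 0.5 and 1.5, limit read from the data, passing the limit was not always enough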;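 also: 0% = enzyme with substrate and 100% = substrate without enzyme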
Target sequence (Q92905 whole entry, looked up, one chain of several): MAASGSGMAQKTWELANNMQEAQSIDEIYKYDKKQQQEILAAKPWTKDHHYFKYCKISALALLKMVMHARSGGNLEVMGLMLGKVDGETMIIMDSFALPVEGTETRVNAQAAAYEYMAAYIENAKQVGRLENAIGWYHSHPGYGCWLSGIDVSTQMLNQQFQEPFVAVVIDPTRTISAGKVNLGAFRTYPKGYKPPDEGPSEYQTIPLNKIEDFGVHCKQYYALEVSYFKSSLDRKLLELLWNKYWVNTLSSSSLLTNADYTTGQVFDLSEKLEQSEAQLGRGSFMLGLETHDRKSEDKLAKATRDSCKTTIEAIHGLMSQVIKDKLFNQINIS
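test system = HEK293T-derived human Csn5 enzyme | amount = 0.24 nM Csn5 enzyme, final concentration | medium = Tris/NaCl/DTT buffer, pH 7.5 | schedule = 90 min reaction at room temperature | signal = FP | evaluation = inhibition of Csn5 cleavage, % | compound dosing = single dose of 12.5 µM compound with 0.25% DMSO | probe or stimulus = 10 nM SCFSkp2-Nedd8OG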
Tb MetRS conf: T. brucei MetRS inhibitors, confirmation, biochemical, luminescence. shares compounds with TbMetRS inhib. T. brucei MetRS enzyme, luminescence (ATP depletion). AID 624412, 2012. inhibition, % at 11.9 µM. 1,400 compounds, 93% hits; in the data active = inhibition above about 7%
Jurkat cytotox: Jurkat T cell cytotoxicity, cytotoxicity control for T. brucei MetRS inhibitor project, luminescence, high throughput. shares compounds with TbMetRS inhib. Jurkat cells viability, ATP luminescence. inhibition, % at 8.3 µM. 1,400 compounds, 12% hits; in the data active = inhibition above about 15%;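 also: 0% = vehicle and 100% = reference inhibitor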
TbMetRS FP orth: T. brucei MetRS inhibitors, orthogonal assay for T. brucei MetRS inhibitor project, biochemical, fluorescence polarization. shares compounds with TbMetRS inhib. purified T. brucei MetRS. inhibition, % at 11.9 µM. 1,400 compounds, 44% hits. AID 651607, 2012; in the data active = inhibition above about 17%;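 also: 0% = vehicle wells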
Starred values were filed as active, the others as inactive; · = no result given.

SMILES	PREPL inh	HNF4A DNA FP	TbMetRS inhib	Rpn11 inh	Neddyl block	CSN deneddyl inh	Tb MetRS conf	Jurkat cytotox	TbMetRS FP orth
CCc1cc(=O)oc2cc(C)cc(OCC(=O)NC(Cc3c[nH]c4ccc(O)cc34)C(=O)O)c12 (stereo unspecified)	2.6	-0.6	6.6*	-5.1	35.1	-0.9	9.7*	7.5	4.0
Cc1ccc2nc(-c3ccc(SCC(=O)O)nc3)[nH]c2c1	7.1	-2.9	10.2*	4.4	·	-1.0	21.4*	-3.0	4.5
COc1ccc(S(=O)(=O)N2CCC(C(=O)N[C@@H](C)C(=O)NC3CCCC3)CC2)cc1	4.1	0.6	-0.2	-4.3	-1.8	-9.6	·	·	·
Cc1ccccc1[C@H](NC1c2ccccc2C=Cc2ccccc21)P(=O)(c1ccccc1)c1ccccc1	·	2.7	-0.8	·	-32.3	-6.8	·	·	·
Cc1cc(C(=O)NCC(=O)Nc2c(C)cccc2C)c2ccccc2n1	4.9	-0.1	10.9*	8.5	10.5	4.7	2.6	-0.5	-1.6
O=C(N/N=C/c1c[nH]c2ccccc12)c1ccccc1Cl	·	1.7	0.7	0.5	-3.7	1.9	·	·	·
O=C(NNC(=O)c1cc(-c2ccc(Cl)c(Cl)c2)nc2ccccc12)Nc1ccccc1	-93.5	0.1	45.1*	2.5	20.2	2.4	93.9*	2.2	80.9*
COC(=O)CN1C(=S)N(c2ccc(Cl)cc2)C(=O)C1CC(=O)Nc1ccc(Cl)cc1 (stereo unspecified)	-30.0	-0.2	23.6*	-5.0	-1.5	7.4	39.3*	2.6	38.4*
CC(C)OCCCN1CC(=O)N2C(c3cccc([N+](=O)[O-])c3)c3[nH]c4ccccc4c3C[C@H]2C1=O (stereo partly specified)	11.2	-0.2	93.2*	2.0	-22.3	2.7	94.7*	5.4	85.0*
O=C(Cc1ccccc1)N/N=C/C=C/c1ccccc1[N+](=O)[O-]	-4.9	-1.6	7.0*	0.4	-19.9	3.4	10.9*	7.6	9.8
CC1=C(C(=O)OCc2ccccc2)C(c2ccc(C)cc2)NC(=O)N1 (stereo unspecified)	·	-0.1	-0.3	4.6	2.4	1.7	·	·	·
CC(=O)CSc1ccc(-c2nc3ccccc3[nH]2)cn1	-7.3	0.4	1.4	-0.3	0.2	-3.5	·	·	·
COc1ccccc1CN1CCc2c([nH]c3ccccc23)C1	11.8	0.5	15.7*	4.5	33.2	1.1	31.4*	14.9	12.1
COc1ccc(NC(=O)C2(S(=O)(=O)c3ccc(C)cc3)CC2)cc1	7.3	0.6	5.5	3.1	0.0	-1.4	·	·	·
Brc1ccc(-n2c(SCc3nc4ccccc4[nH]3)nnc2-c2ccncc2)cc1	3.8	-1.1	27.2*	1.1	-2.4	2.7	41.9*	1.0	16.1
CCc1cccc(NC(=O)CCCSc2nc3ccccc3[nH]2)c1	-1.9	0.5	26.3*	1.0	16.3	-1.7	44.2*	5.9	16.7*
COC(=O)[C@]12CCCCC=C1N(Cc1ccco1)C(=O)[C@H](CC(=O)N1CCCCC1)C2	·	4.9	0.1	·	0.9	-6.7	·	·	·
OC(c1ccc(-c2ccccc2)cc1)c1ncc(-c2ccccc2F)[nH]1 (stereo unspecified)	·	3.1	-0.2	-0.1	10.5	0.9	·	·	·
C=CCn1c(SCC(C)=O)nc2scc(-c3ccco3)c2c1=O	16.8	-34.5	-0.7	7.5	2.5	24.3	·	·	·
CCc1ccc(C(=O)NNc2cc(Cl)cc(Cl)c2)cc1	4.3	-0.7	14.7*	1.3	-0.5	-1.1	39.4*	2.3	18.8*
Cc1ccc(C2CC2C(=O)NNC(=S)Nc2ccc(Cl)cc2)cc1 (stereo unspecified)	-14.8	-3.6	39.3*	-1.8	8.4	-3.3	66.5*	0.8	37.8*
CCN(CC(=O)Nc1ccccc1OC)C(=O)CCOc1ccc(C(C)(C)C)cc1	25.3	-1.8	-0.4	-6.1	-0.2	1.4	·	·	·
O=C(N/N=C/c1ccc[nH]1)c1ccc(O)cc1	12.4	7.6	0.7	2.2	0.1	6.9	·	·	·
COCCCN1CC(=O)N2C(c3cccc(OC)c3)c3[nH]c4ccccc4c3C[C@H]2C1=O (stereo partly specified)	10.5	-4.6	11.5*	4.7	3.1	2.4	24.4*	3.5	6.1
CCOC(=O)CNC(=O)CSc1ccc(-c2nc3ccccc3[nH]2)cn1	0.3	9.9	9.1*	-6.7	34.3	-2.7	27.6*	6.5	9.6
SMILES	PREPL inh	HNF4A DNA FP	TbMetRS inhib	Rpn11 inh	Neddyl block	CSN deneddyl inh	Tb MetRS conf	Jurkat cytotox	TbMetRS FP orth
O=C(NNc1cc(Cl)cc(Cl)c1)c1cccs1	3.5	-1.6	25.0*	-3.0	-0.2	-5.2	56.3*	-3.1	30.0*
COC(=O)C1CCCCN1C(=O)c1cc(COc2cccc3cccnc23)on1 (stereo unspecified)	0.8	-1.7	-0.5	4.4	32.5	-2.0	·	·	·
Cc1ccccc1CN1C(=O)C(C)S/C1=N/N=C/c1ccco1 (stereo unspecified)	-2.1	-4.7	-0.3	1.0	-5.9	3.3	·	·	·
CCCCC(=O)Nc1ccc(C(N)=O)cc1	15.5	1.8	-0.6	0.5	-3.3	10.8	·	·	·
COc1cccc(-n2c(SCC(=O)N3CCOCC3)nnc2-c2c[nH]c3ccccc23)c1	-3.0	0.5	17.5*	1.4	10.5	-4.5	29.8*	8.7	6.3
Cc1ccc(-c2cnc(C(O)c3ccc(Cl)c(Cl)c3)[nH]2)cc1 (stereo unspecified)	·	-3.8	9.4*	-1.5	-2.0	5.9	36.6*	-9.5	14.3

From PubChem BioAssay
